# HTR2A ag = activates the mouse 5-HT2A serotonin receptor; CHO-K1 mHTR2A beta-arrestin complementation, luminescence; percent of 30 µM serotonin response; activation, % at 7.6 µM; hit rate 0.66% among 360,000; AID 624169;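 active = activation above a run cutoff, the mean activation of all tested compounds plus 3 SD, cut at about 14% in these data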;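 note: 0% = plate median of compound wells and 100% = 30 µM serotonin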
# GASC-1 inh = blocks human GASC-1 demethylase activity; GST-JMJD2C(1-420) H3K9me3 demethylation, DELFIA europium; inhibition, % at 2.35 µM; hit rate 0.069% among 330,000;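 active = more than half of a compound's replicate wells show inhibition beyond 50%, single wells judged on their own value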;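 note: signal counts dimethyl H3K9 product captured on neutravidin plate; 0% = median of DMSO wells and 100% = 0.3 times that DMSO median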
# PP5 inh = PP5 (human) phosphatase inhibition; inhibition, % at 6.7 µM; hit rate 0.18% among 320,000; purified PP5c, OMFP substrate fluorescence; AID 1987;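 active = inhibition above the campaign's mean inhibition across all tested compounds plus 3 SD, cut at about 9.5% in these data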;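 note: 0% = DMSO only and 100% = 100 µM cantharidin control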
# PP1 counter = blocks human PP1-alpha phosphatase, a PP5 counter-screen; purified PP1alpha, OMFP fluorescence; P62136; inhibition, % at 6.7 µM; AID 2235; hit rate 0.9% among 320,000;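 active = inhibition above the mean inhibition of all tested compounds plus 3 SD, computed separately for each screening campaign, cut at about 15% in these data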
# Target sequence (P62136 whole entry, looked up): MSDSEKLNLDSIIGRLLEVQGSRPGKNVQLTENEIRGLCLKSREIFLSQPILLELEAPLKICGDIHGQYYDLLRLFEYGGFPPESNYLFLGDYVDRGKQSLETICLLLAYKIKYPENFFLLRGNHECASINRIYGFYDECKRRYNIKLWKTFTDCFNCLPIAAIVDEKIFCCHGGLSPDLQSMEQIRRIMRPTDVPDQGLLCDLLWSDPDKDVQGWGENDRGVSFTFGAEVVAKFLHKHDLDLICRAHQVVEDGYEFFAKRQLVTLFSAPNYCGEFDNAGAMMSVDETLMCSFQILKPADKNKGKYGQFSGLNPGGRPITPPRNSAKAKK
# T cell modulator = modulates CD8 T cell binding to vesicles; 2C CD8+ T cell-vesicle binding, flow cytometry; active compounds read low; response (vesicle binding), % at 7 µM; hit rate 0.068% among 330,000;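 active = response, share of CD8 T cells binding vesicles, and their 90th percentile fluorescence all below set limits, cut at about 80% in these data, passing the limit was not always enough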;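 note: values below 100% mean blocked vesicle binding to the CD8+ T cells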
#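 Read-out – percent CD8+ FL2 mean versus row control · System – murine 2C transgenic CD8+ T lymphocytes · Times – 1.5 h cell–vesicle binding at 37 °C, then 20 min icy labelling · Control set – naked vesicles low, QL9 vesicles with vehicle high · Detection – cytometric PE anti-B7-1 and Alexa647 anti-CD8 signals after 1% paraformaldehyde fixation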
# * hit, by the source's call; i = inactive; . = no result given. Shown are actives, neighbours in structure and some others; about 1.7% of the full set was active somewhere.
SMILES,HTR2A ag,GASC-1 inh,PP5 inh,PP1 counter,T cell modulator
O=C(Nn1c(C2CCCCC2)nc2ccccc2c1=O)c1ccc([N+](=O)[O-])cc1Cl,1.0,2.9,0.7,17.0*,470.5
C=CCOc1cccc(/C=C/c2nc3ccccc3c(=O)[nH]2)c1,-1.0,-19.6,1.7,6.1,255.6
CCN(CC)Cc1c(C(=O)N/N=C/c2ccc(OCc3ccccc3C)cc2)nnn1-c1nonc1N,3.0,3.8,3.6,16.4*,89.2
Cn1c(SCC(=O)N2CCCC2=O)nnc1-c1ccccc1F,-1.8,55.1*,2.2,-3.8,634.1
CCCC1=NN2C(=N)/C(=C\c3ccc(SCc4ccco4)o3)C(=O)N=C2S1,0.9,-41.4,-2.5,42.9*,429.7
O=C(CCC1CCCC1)Nc1cc(C(F)(F)F)ccc1N1CCOCC1,4.8,12.2,2.6,17.0*,335.0
Cn1c(=O)c(C(=O)NNC(=O)c2ccccc2Cl)c(O)c2ccccc21,2.3,-28.6,-4.4,7.6,358.6
NC(=O)CSc1nnc2sc3ccccc3n12,5.3,-11.2,0.0,0.2,79.4*
O=C(c1ccccc1N1CCOCC1)N1CCCC(Nc2ccc(F)cc2)C1 (configuration not stated),2.7,-0.3,0.7,-3.8,444.8
CCn1c(SCC(=O)Nc2nc(C)cs2)nnc1-c1ccncc1,-0.9,54.3*,-1.1,-4.4,191.5
COc1cccc(/C=N/NC(=O)c2ccc(=O)[nH]n2)c1O,-0.6,5.0,0.0,-0.1,264.1
S=c1[nH]nc(Cc2ccccc2)n1Cc1ccco1,15.2*,6.8,-1.1,-3.2,189.1
CCN(c1cccc(C)c1)S(=O)(=O)c1ccc2c3c(cccc13)C(=O)N2,11.4,1.9,4.6,9.8,224.8
CN(c1ccccc1)P(=O)(N(C)c1ccccc1)N(C)c1ccccc1,-2.8,-4.5,0.6,-0.7,310.5
C(=C\c1ccccc1)/CN1CCN(C(c2nnnn2C2CCCC2)C2CC2)CC1 (configuration not stated),-2.7,.,.,.,.
CCN(c1ccccc1)P(=O)(Nc1ccccc1)Nc1ccccc1,0.3,-0.2,-0.1,-0.6,377.5
CCc1ccc2c(c1)C(=O)C(=O)N2CC(=O)Nc1ccc(NC(=O)c2ccccn2)cc1,0.9,-8.5,3.2,15.9*,170.2
O=C(N=Nc1c(O)[nH]c2ccccc12)c1cc(NS(=O)(=O)c2cccs2)cc(NS(=O)(=O)c2cccs2)c1,-1.2,8.5,-0.4,16.4*,226.1
C[C@@H]1CN([C@@H](C)CO)S(=O)(=O)c2ccc(Br)cc2O[C@H]1CN(C)C(=O)C1CCOCC1,11.1,.,.,.,.
CCOc1cccc(CN2CCCC(N3CCN(c4cccc(Cl)c4)CC3)C2)c1O (configuration not stated),-4.6,-2.5,-1.2,1.5,181.4
Cc1cccc(C)c1NC(=O)C(c1ccccc1)N1CCN(c2ccc(F)cc2)CC1 (configuration not stated),-1.2,.,.,.,.
CCCn1nnnc1SCC(=O)NCc1ccc2c(c1)OCO2,-0.7,62.3*,0.9,1.1,126.2
CCSc1nnc(NC(=O)C2CC=CCC2C(=O)O)s1 (configuration not stated),-2.1,7.4,-2.4,15.9*,136.2
CCC(C)Sc1cccc(-c2nc3ccc(C)cn3c2NCc2ccccc2)c1 (configuration not stated),2.0,5.2,6.0,8.6,322.7
C=CCn1cccc(C(=O)Nc2ccc(OC)c(Cl)c2)c1=O,-3.5,2.7,0.7,4.1,278.9
SMILES,HTR2A ag,GASC-1 inh,PP5 inh,PP1 counter,T cell modulator
Cc1cc(N2C(=O)C(O)=C(C(=O)c3cc4ccccc4o3)C2c2cccs2)no1 (configuration not stated),0.4,2.4,2.7,18.7*,318.8
CNc1ccc(-c2ccccc2CO)cn1,0.2,.,.,.,.
CC(NCc1ccccc1Cl)C(=O)Nc1ccc(S(=O)(=O)N2CCCC2)cc1 (configuration not stated),3.1,6.5,-1.4,2.3,0.0*
COc1ccc(/C=C/c2ccc3cccc(O)c3n2)cc1Br,0.1,-13.6,-0.6,17.1*,324.0
Cc1cc2ccccn2c1C(=O)c1ccncc1,1.4,69.3*,1.3,-2.0,252.6
COc1ccc(N2CCN(C(=O)c3ccc4c(c3)NC(=O)C(CSCc3ccc(C)cc3)N4)CC2)cc1 (configuration not stated),.,5.8,-0.3,19.5*,289.5
CN1CCN(S(=O)(=O)c2cccc(C(=O)Nc3sccc3C(N)=O)c2)CC1,-3.2,-17.2,3.1,1.9,296.1
O=C1CC(c2ccc(O)c(O)c2)Oc2cc(O)cc(O)c21 (configuration not stated),0.3,-10.9,-0.3,15.5*,167.8
Cc1cc(N2C(=O)C(O)=C(C(=O)c3ccco3)C2c2ccc(O)cc2)no1 (configuration not stated),-4.7,10.7,-0.5,-4.5,175.6
Cn1c2c(c(=O)n(C)c1=O)CN(CCCN1CCOCC1)CN2,7.5,53.4*,-1.0,-2.9,i
COc1ccccc1/C=C/C(=O)OCC(=O)Nc1nnc(-c2ccccc2)o1,-7.2,.,.,.,.
CC(C)n1nnnc1SCC(=O)NCc1ccc2c(c1)OCO2,-0.1,i,-0.3,-4.6,282.9
O=C(COC(=O)c1ccc([N+](=O)[O-])s1)NCCc1ccccc1,17.2*,-2.9,2.9,0.8,738.1
CN(CC(=O)Nc1ccc(F)cc1)C(=O)c1ccccc1Sc1ccccc1C#N,-4.5,.,.,.,.
COC(=O)c1sccc1NC(=O)Cc1ccc(Br)cc1,-2.4,-5.6,3.2,-2.3,213.6
CC12CCC(c3c(C(=O)O)nn(-c4ccccc4)c31)C2(C)C (configuration not stated),-0.3,-0.4,1.3,16.6*,300.7
CN(C)CCCN=Cc1c(O)n(Cc2ccccc2)c(=O)c2ccccc12,-2.1,-4.3,1.1,-1.5,200.3
Cc1ccc2nc(-c3ccccn3)cc(C(=O)NCCc3ccc(F)cc3)c2c1,-1.1,-0.2,2.1,-2.3,250.6
CN(c1ccc(C(=O)Nc2ccccn2)cc1)S(=O)(=O)c1ccccc1,5.4,6.0,-1.6,0.3,57.0*
CCOc1ccc(-n2c(SCC(=O)Nc3ccc(Br)cc3)nc3n[nH]c(C)c3c2=N)cc1,-2.6,8.2,2.6,16.9*,115.0
CCC(=O)N1CCCc2cc(S(=O)(=O)N3CCN(c4ncccn4)CC3)ccc21,21.4*,-16.1,1.1,-2.1,320.7
COC(=O)c1ccccc1NC(=O)CSCC(=O)Nc1ccccc1,18.0*,7.0,4.5,-2.9,552.8

# Assay outcomes: PubChem, several laboratories
